Activity calls are given as the source filed them. The calls are words filed in the database; no cut-off is given here.

Series [1] deals with Plasmodium falciparum. Description: Antimalarial activity against Plasmodium falciparum D6. The class given is functional, organism-based.
Series [2] deals with Plasmodium falciparum. Description: Antimalarial activity against Plasmodium falciparum W2. Format: functional, organism-based.
For series [3], the system named is Plasmodium falciparum. In words: Antimalarial activity against Plasmodium falciparum C235. The class given is functional, organism-based.
The subject of series [4] is Plasmodium falciparum. Description: Resistance index, ratio of IC50 for Plasmodium falciparum W2 to IC50 for Plasmodium falciparum D6. Format: functional. The method, boiled down: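 P. falciparum clones D6 (CQ/MFQ-susceptible, Sierra I/UNC), W2 (CQ-resistant, MFQ-susceptible, Indochina I) and TM91C235 (CQ- and MFQ-resistant, South-East Asian) were tested in a modified Desjardins in vitro susceptibility screen, giving IC50 and IC90. Resistance index is IC50 of the resistant strain divided by IC50 against D6 (W2/D6, C235/D6).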

Series [5] deals with Plasmodium falciparum. Description: Resistance index, ratio of IC50 for Plasmodium falciparum C235 to IC50 for Plasmodium falciparum D6. The class given is functional.
The test system of series [6] is RAW264.7. In words: Cytotoxicity against rat RAW264.7 cells by MTT assay. Format: cell-based. The method, boiled down: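 RAW 264.7 cells were seeded at 2.5×10^4 per well about 12 h before dosing. They were exposed to 0.29–48 μg/ml compound for 48 h at 37°C, 5% CO2. Viability was read by MTT reduction, with a DMSO control. Runs were in duplicate, and IC50 came from sigmoidal variable-slope dose-response fits.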
For orientation: Formazan colour is commonly taken as a measure of viable cells.

The nature of series [7]: Selectivity index, ratio of IC50 for […] cells to IC50 for Plasmodium falciparum D6. The class given is toxicity, cell-based. The settings on record: read-out: Ratio IC50.
The nature of series [8]: Selectivity index, ratio of IC50 for […] cells to IC50 for Plasmodium falciparum W2. Format: toxicity, cell-based. The settings on record: read-out: Ratio IC50.
Series [9] can be described thus: Selectivity index, ratio of IC50 for […] cells to IC50 for Plasmodium falciparum C235. Format: toxicity, cell-based. The settings on record: read-out: Ratio IC50.
A short description of series [10]: Selectivity index, ratio of IC90 for […] cells to IC90 for Plasmodium falciparum D6. The class given is toxicity, cell-based.
Series [11] in a line: Selectivity index, ratio of IC90 for […] cells to IC90 for Plasmodium falciparum W2. Format: toxicity, cell-based.
Series [12] is described as follows: Selectivity index, ratio of IC90 for […] cells to IC90 for Plasmodium falciparum C235. The class given is toxicity, cell-based.
Series [13] deals with Liver microsomes. In words: Half life in human liver microsomes. The class given is ADME, Microsome. In a few lines: (§1)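 Compound at 10 μM was incubated with mouse or human liver microsomes (1 mg/mL protein) in 0.1 M sodium phosphate pH 7.4 with an NADPH-regenerating system at 37°C, started by G6PD. Samples were quenched with cold acetonitrile at 0, 10, 30 and 60 min and analysed by LC-MS/MS. Half-life = 0.693/k.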
For orientation: Liver microsomes are vesicles of endoplasmic reticulum, rich in cytochrome P450 enzymes.

The test system of series [14] is Liver. Description: Half life in mouse liver microsomes. The class given is ADME, Microsome. The method, boiled down:
as §1

Series [15] has as its system Ebolavirus. In words: Antiviral activity against Zaire ebolavirus expressing enhanced GFP in Vero 76 cells at 20 uM after 48 hrs by standard Plaque assay. Format: functional. Conditions: Orthoebolavirus.
The subject of series [16] is Ebolavirus. In words: Antiviral activity against Zaire ebolavirus expressing enhanced GFP in Vero 76 cells after 48 hrs by standard Plaque assay. The settings on record: Orthoebolavirus. Format: functional, cell-based.
For series [17], the system named is Vero. Description: Cytotoxicity against african green monkey Vero 76 cells at 20 uM. The settings on record: chlorocebus sabaeus. Format: cell-based.
Series [18] has as its target Botulinum neurotoxin type A (Clostridium botulinum) (UniProt P0DPI0). Description: Inhibition of clostridium botulinum Botulinum neurotoxin type A light chain at 20 uM. In a few lines: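 Recombinant BoNT/A LC and peptide substrate were incubated in 40 mM HEPES–0.05% Tween pH 7.3 with 0.5 mg/ml BSA and 50 μM excess ZnCl2 at 37°C, with compound at 20 μM. Reactions were quenched with TFA, and substrate hydrolysis was quantified by reverse-phase HPLC peak areas. Percent inhibition was measured in duplicate.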

The subject of series [19] is Plasmodium berghei. In words: Antiplasmodial activity against Plasmodium berghei str. ANKA infected in ICR mouse assessed as protection against infection. Format: functional, organism-based. The method, boiled down: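 ICR mice were dosed orally once daily on days -1, 0 (1–3 h before inoculation) and +1, with compound in 0.5% hydroxyethylcellulose/0.1% Tween 80. On day 0 they received 1.0×10^5 P. berghei ANKA sporozoites IV, taken from Anopheles dirus salivary glands. Giemsa thick/thin tail smears were read on days 4–31. Protection meant no parasitemia within 10 days and negative smears through day 31.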

For series [20], the system named is Mus musculus. In words: Toxicity against ICR mouse at 160 mg/kg, po for 3 consecutive days measured. Format: organism-based. Set-up: dose 160 mg/kg, route oral. Conditions: in vivo. The method, boiled down: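 P. berghei (P-line)-infected outbred ICR mice were given compound orally in 0.5% hydroxyethylcellulose/0.1% Tween 80 daily for 3 days. Toxicity was judged from overt physical or behavioural changes, checked twice daily, plus gross necropsy of all mice.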

Chain of Botulinum neurotoxin type A (Clostridium botulinum) (P0DPI0 2-448 limits assumed): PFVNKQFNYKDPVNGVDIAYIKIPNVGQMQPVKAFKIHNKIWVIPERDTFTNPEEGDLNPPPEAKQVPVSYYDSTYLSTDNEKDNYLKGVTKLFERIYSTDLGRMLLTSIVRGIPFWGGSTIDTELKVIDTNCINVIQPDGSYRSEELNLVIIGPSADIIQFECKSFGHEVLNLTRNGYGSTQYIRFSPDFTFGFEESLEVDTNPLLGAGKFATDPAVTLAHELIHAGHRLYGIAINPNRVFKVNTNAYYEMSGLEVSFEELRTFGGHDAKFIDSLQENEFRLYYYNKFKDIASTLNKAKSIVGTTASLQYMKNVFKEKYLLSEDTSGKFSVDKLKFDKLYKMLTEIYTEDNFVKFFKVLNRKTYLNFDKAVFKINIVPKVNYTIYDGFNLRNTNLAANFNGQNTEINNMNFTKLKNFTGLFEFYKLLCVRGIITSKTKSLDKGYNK

One may read the IC50 as the point on the concentration scale where inhibition reaches its midpoint. Usually IC90 stands for the point of the concentration-response curve where the effect stands at 90%. Broadly, the inhibition is the percentage by which the read-out fell short of the control. `CCN(CC)CCNc1cc(C)nc2c1ccc1c2ccc2c(NCCN(CC)CC)cc(C)nc21.Cl`: the IC50 was determined as 6.01 nM in series [1]; 3.32 nM in series [3]; 9350 nM in series [6] (Mus musculus, RAW264.7); 5000 nM in [16]. For the same compound, the IC90 in [1] is 9.01 nM; in series [2] it was 10.1 nM; in [3], 3.79 nM; in series [6] (rat, raw264.7) it was 10700 nM. Further, the “Ratio IC50” value stood at 0.57 in series [4] and 0.55 in [5]. Moreover, the selectivity ratio came to 1560 in series [7]; 2690 in [8]; 282 in series [9]; 1190 in series [10]; 1060 in [11]; 2830 in [12]. Further, the t1/2 in [13] and in series [14] was more than 1 h in each case. In addition, the inhibition at 20 µM in series [15] is 97%. The figures for the Activity in series [17] and in series [20] were less than 20% and “Non-toxic”, respectively. For the same compound, the inhibition in series [18] turned out to be 55.4%. Also, in [19], the outcome was inactive.
